How the values were obtained:
[1] = target: von Hippel-Lindau disease tumor suppressor/Indoleamine 2,3-dioxygenase 1 (Homo sapiens) (UniProt P14902+P40337); test: Protac activity at IDO1/VHL in IFNgamma-stimulated human U87 cells assessed as IDO1 degradation at 10 uM measured after 24 hrs by Western blotting analysis relative to control; assay type: cell-based
Method in brief: (§1)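 U87 GBM cells primed with human IFNγ 50 ng/mL for 24 h, then exposed to PROTAC at 10 μM for 24 h. Lysates run on western blot; IDO1 bands quantified by densitometry and expressed as percent of normalized IDO1 protein level.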

[2] = target: Protein cereblon/Indoleamine 2,3-dioxygenase 1 (Homo sapiens, UniProt P14902+Q96SW2); test: Protac activity at IDO1/CRBN in IFNgamma-stimulated human U87 cells assessed as IDO1 degradation at 10 uM measured after 24 hrs by Western blotting analysis relative to control; assay type: cell-based; method in brief: as §1
Protein cereblon/Indoleamine 2,3-dioxygenase 1, sequence (P14902 whole entry, looked up): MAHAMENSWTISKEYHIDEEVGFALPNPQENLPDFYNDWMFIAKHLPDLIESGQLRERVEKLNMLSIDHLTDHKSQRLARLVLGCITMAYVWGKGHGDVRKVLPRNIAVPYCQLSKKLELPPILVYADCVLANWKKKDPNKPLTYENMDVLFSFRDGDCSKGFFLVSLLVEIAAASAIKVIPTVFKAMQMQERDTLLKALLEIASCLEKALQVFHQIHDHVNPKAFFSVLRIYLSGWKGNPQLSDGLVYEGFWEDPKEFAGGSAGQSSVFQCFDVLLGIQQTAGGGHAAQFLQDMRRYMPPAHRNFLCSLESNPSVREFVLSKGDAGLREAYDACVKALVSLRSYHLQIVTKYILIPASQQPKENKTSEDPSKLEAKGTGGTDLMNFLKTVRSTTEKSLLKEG
Protein cereblon/Indoleamine 2,3-dioxygenase 1, sequence (Q96SW2 whole entry, looked up): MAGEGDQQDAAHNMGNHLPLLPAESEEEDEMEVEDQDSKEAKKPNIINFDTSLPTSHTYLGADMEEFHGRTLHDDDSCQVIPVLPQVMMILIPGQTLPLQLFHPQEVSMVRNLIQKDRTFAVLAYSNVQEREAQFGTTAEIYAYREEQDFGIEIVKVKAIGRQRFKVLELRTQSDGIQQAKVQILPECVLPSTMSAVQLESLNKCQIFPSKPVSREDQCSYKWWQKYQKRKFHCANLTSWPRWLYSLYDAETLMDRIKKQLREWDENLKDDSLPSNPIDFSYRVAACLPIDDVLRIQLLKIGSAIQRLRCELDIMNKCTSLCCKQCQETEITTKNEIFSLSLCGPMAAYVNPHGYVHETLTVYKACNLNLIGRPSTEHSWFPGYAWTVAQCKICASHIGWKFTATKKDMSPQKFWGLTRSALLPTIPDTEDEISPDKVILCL

von Hippel-Lindau disease tumor suppressor/Indoleamine 2,3-dioxygenase 1 (Homo sapiens), sequence (P14902 whole entry, looked up): as the sequence (P14902 whole entry, looked up) above
von Hippel-Lindau disease tumor suppressor/Indoleamine 2,3-dioxygenase 1 (Homo sapiens), sequence (P40337 whole entry, looked up): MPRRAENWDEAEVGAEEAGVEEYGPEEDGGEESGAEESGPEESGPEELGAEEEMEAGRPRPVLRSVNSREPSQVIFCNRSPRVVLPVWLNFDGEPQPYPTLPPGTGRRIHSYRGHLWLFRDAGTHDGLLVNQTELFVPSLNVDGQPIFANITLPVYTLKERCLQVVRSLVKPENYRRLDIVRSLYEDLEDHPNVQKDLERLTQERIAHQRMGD

Row | Activity [1] [%] | Activity [2] [%] | SMILES
1 | 0 |  | Cc1ncsc1-c1ccc(CNC(=O)[C@@H]2C[C@@H](O)CN2C(=O)[C@@H](NCCOCCOCCOCCOCCOc2cc(NC(=O)[C@H](C)[C@H]3CC[C@@H](c4ccnc5ccc(F)cc54)CC3)ccc2Cl)C(C)(C)C)cc1
2 | 0 |  | Cc1ncsc1-c1ccc(CNC(=O)[C@@H]2C[C@@H](O)CN2C(=O)[C@@H](NC(=O)C2(F)CC2)C(C)(C)C)c(OCCOCCCN2CCC(Oc3ccc(NC(=O)[C@H](C)[C@H]4CC[C@@H](c5ccnc6ccc(F)cc65)CC4)cc3)CC2)c1
3 | 88 |  | Cc1ncsc1-c1ccc(CNC(=O)[C@@H]2C[C@@H](O)CN2C(=O)[C@@H](NCCOCCC(=O)N2CCC(Oc3ccc(NC(=O)[C@H](C)[C@H]4CC[C@@H](c5ccnc6ccc(F)cc65)CC4)cc3)CC2)C(C)(C)C)cc1
4 | 67 |  | Cc1ncsc1-c1ccc(CNC(=O)[C@@H]2C[C@@H](O)CN2C(=O)[C@@H](NCCOCCOCCC(=O)N2CCC(Oc3ccc(NC(=O)[C@H](C)[C@H]4CC[C@@H](c5ccnc6ccc(F)cc65)CC4)cc3)CC2)C(C)(C)C)cc1
5 | 0 |  | Cc1ncsc1-c1ccc(CNC(=O)[C@@H]2C[C@@H](O)CN2C(=O)[C@@H](NCCOCCOCCOCCOc2ccc(NC(=O)[C@H](C)[C@H]3CC[C@@H](c4ccnc5ccc(F)cc54)CC3)cc2)C(C)(C)C)cc1
6 | 90 |  | Cc1ncsc1-c1ccc(CNC(=O)[C@@H]2C[C@@H](O)CN2C(=O)[C@@H](NC(=O)C2(F)CC2)C(C)(C)C)c(OCCCCCCCCCOc2cc(NC(=O)[C@H](C)[C@H]3CC[C@@H](c4ccnc5ccc(F)cc54)CC3)ccc2Cl)c1
7 | 20 |  | Cc1ncsc1-c1ccc(CNC(=O)[C@@H]2C[C@@H](O)CN2C(=O)[C@@H](NC(=O)C2(F)CC2)C(C)(C)C)c(OCCOCCC(=O)N2CC(Oc3ccc(NC(=O)[C@H](C)[C@H]4CC[C@@H](c5ccnc6ccc(F)cc65)CC4)cc3)C2)c1
8 | 0 |  | Cc1ncsc1-c1ccc(CNC(=O)[C@@H]2C[C@@H](O)CN2C(=O)[C@@H](NC(=O)C2(F)CC2)C(C)(C)C)c(OCCOCCOCCOCCOCCOCCOc2cc(NC(=O)[C@H](C)[C@H]3CC[C@@H](c4ccnc5ccc(F)cc54)CC3)ccc2Cl)c1
9 | 23 |  | Cc1ncsc1-c1ccc(CNC(=O)[C@@H]2C[C@@H](O)CN2C(=O)[C@@H](NC(=O)C2(F)CC2)C(C)(C)C)c(OCCCCCCCCCCOc2ccc(NC(=O)[C@H](C)[C@H]3CC[C@@H](c4ccnc5ccc(F)cc54)CC3)cc2)c1
10 | 72 |  | Cc1ncsc1-c1ccc(CNC(=O)[C@@H]2C[C@@H](O)CN2C(=O)[C@@H](NC(=O)C2(F)CC2)C(C)(C)C)c(OCCOCCC(=O)N2CCC(Oc3ccc(NC(=O)[C@H](C)[C@H]4CC[C@@H](c5ccnc6ccc(F)cc65)CC4)cc3)CC2)c1
11 | 0 |  | Cc1ncsc1-c1ccc(CNC(=O)[C@H]2C[C@H](O)CN2C(=O)[C@H](NCCCOc2cc(NC(=O)[C@H](C)[C@H]3CC[C@@H](c4ccnc5ccc(F)cc54)CC3)ccc2Cl)C(C)(C)C)cc1
12 | 0 |  | Cc1ncsc1-c1ccc(CNC(=O)[C@@H]2C[C@@H](O)CN2C(=O)[C@@H](NC(=O)C2(F)CC2)C(C)(C)C)c(OCCCCCCOc2cc(NC(=O)[C@H](C)[C@H]3CC[C@@H](c4ccnc5ccc(F)cc54)CC3)ccc2Cl)c1
13 | 23 |  | Cc1ncsc1-c1ccc(CNC(=O)[C@@H]2C[C@@H](O)CN2C(=O)[C@@H](NC(=O)C2(F)CC2)C(C)(C)C)c(OCCOCCOc2cc(NC(=O)[C@H](C)[C@H]3CC[C@@H](c4ccnc5ccc(F)cc54)CC3)ccc2Cl)c1
14 | 27 |  | Cc1ncsc1-c1ccc(CNC(=O)[C@@H]2C[C@@H](O)CN2C(=O)[C@@H](NC(=O)C2(F)CC2)C(C)(C)C)c(OCCOCCOCCOCCOCCOCCOc2ccc(NC(=O)[C@H](C)[C@H]3CC[C@@H](c4ccnc5ccc(F)cc54)CC3)cc2)c1
15 | 0 |  | Cc1ncsc1-c1ccc(CNC(=O)[C@@H]2C[C@@H](O)CN2C(=O)[C@@H](NC(=O)C2(F)CC2)C(C)(C)C)c(OCCOCCOCCOCCOCCOc2ccc(NC(=O)[C@H](C)[C@H]3CC[C@@H](c4ccnc5ccc(F)cc54)CC3)cc2)c1
16 | 39 |  | Cc1ncsc1-c1ccc(CNC(=O)[C@@H]2C[C@@H](O)CN2C(=O)[C@@H](NC(=O)C2(F)CC2)C(C)(C)C)c(OCCOCCOc2ccc(NC(=O)[C@H](C)[C@H]3CC[C@@H](c4ccnc5ccc(F)cc54)CC3)cc2)c1
17 | 0 |  | Cc1ncsc1-c1ccc(CNC(=O)[C@@H]2C[C@@H](O)CN2C(=O)[C@@H](NCCOCCOCCOc2ccc(NC(=O)[C@H](C)[C@H]3CC[C@@H](c4ccnc5ccc(F)cc54)CC3)cc2)C(C)(C)C)cc1
18 | 0 |  | Cc1ncsc1-c1ccc(CNC(=O)[C@@H]2C[C@@H](O)CN2C(=O)[C@@H](NC(=O)C2(F)CC2)C(C)(C)C)c(OCCOCCOCCOCCOCCOc2cc(NC(=O)[C@H](C)[C@H]3CC[C@@H](c4ccnc5ccc(F)cc54)CC3)ccc2Cl)c1
19 | 21 |  | Cc1ncsc1-c1ccc(CNC(=O)[C@H]2C[C@H](O)CN2C(=O)[C@H](NCCCCCCOc2cc(NC(=O)[C@H](C)[C@H]3CC[C@@H](c4ccnc5ccc(F)cc54)CC3)ccc2Cl)C(C)(C)C)cc1
20 | 10 |  | Cc1ncsc1-c1ccc(CNC(=O)[C@@H]2C[C@@H](O)CN2C(=O)[C@@H](NC(=O)C2(F)CC2)C(C)(C)C)c(OCCCCOc2ccc(NC(=O)[C@H](C)[C@H]3CC[C@@H](c4ccnc5ccc(F)cc54)CC3)cc2)c1
21 | 0 |  | Cc1ncsc1-c1ccc(CNC(=O)[C@@H]2C[C@@H](O)CN2C(=O)[C@@H](NCCOCCOc2cc(NC(=O)[C@H](C)[C@H]3CC[C@@H](c4ccnc5ccc(F)cc54)CC3)ccc2Cl)C(C)(C)C)cc1

Row | Activity [1] [%] | Activity [2] [%] | SMILES
22 | 0 |  | Cc1ncsc1-c1ccc(CNC(=O)[C@@H]2C[C@@H](O)CN2C(=O)[C@@H](NC(=O)C2(F)CC2)C(C)(C)C)c(OCCOCCOCCOCCOc2ccc(NC(=O)[C@H](C)[C@H]3CC[C@@H](c4ccnc5ccc(F)cc54)CC3)cc2)c1
23 | 0 |  | Cc1ncsc1-c1ccc(CNC(=O)[C@@H]2C[C@@H](O)CN2C(=O)[C@@H](NCCOCCOCCOCCOCCOCCOc2cc(NC(=O)[C@H](C)[C@H]3CC[C@@H](c4ccnc5ccc(F)cc54)CC3)ccc2Cl)C(C)(C)C)cc1
24 | 0 |  | Cc1ncsc1-c1ccc(CNC(=O)[C@@H]2C[C@@H](O)CN2C(=O)[C@@H](NCCOCCOCCOCCOc2cc(NC(=O)[C@H](C)[C@H]3CC[C@@H](c4ccnc5ccc(F)cc54)CC3)ccc2Cl)C(C)(C)C)cc1
25 | 0 |  | Cc1ncsc1-c1ccc(CNC(=O)[C@@H]2C[C@@H](O)CN2C(=O)[C@@H](NC(=O)C2(F)CC2)C(C)(C)C)c(OCCOCCOCCOc2ccc(NC(=O)[C@H](C)[C@H]3CC[C@@H](c4ccnc5ccc(F)cc54)CC3)cc2)c1
26 | 0 |  | Cc1ncsc1-c1ccc(CNC(=O)[C@@H]2C[C@@H](O)CN2C(=O)[C@@H](NC(=O)C2(F)CC2)C(C)(C)C)c(OCCOCCOCCOc2cc(NC(=O)[C@H](C)[C@H]3CC[C@@H](c4ccnc5ccc(F)cc54)CC3)ccc2Cl)c1
27 | 0 |  | Cc1ncsc1-c1ccc(CNC(=O)[C@@H]2C[C@@H](O)CN2C(=O)[C@@H](NCCCCCCCOc2ccc(NC(=O)[C@H](C)[C@H]3CC[C@@H](c4ccnc5ccc(F)cc54)CC3)cc2)C(C)(C)C)cc1
28 | 3 |  | Cc1ncsc1-c1ccc(CNC(=O)[C@@H]2C[C@@H](O)CN2C(=O)[C@@H](NC(=O)C2(F)CC2)C(C)(C)C)c(OCCOCCOCCC(=O)N2CCC(Oc3ccc(NC(=O)[C@H](C)[C@H]4CC[C@@H](c5ccnc6ccc(F)cc65)CC4)cc3)CC2)c1
29 | 0 |  | Cc1ncsc1-c1ccc(CNC(=O)[C@@H]2C[C@@H](O)CN2C(=O)[C@@H](NCCCCOc2ccc(NC(=O)[C@H](C)[C@H]3CC[C@@H](c4ccnc5ccc(F)cc54)CC3)cc2)C(C)(C)C)cc1
30 |  | 18 | C[C@@H](C(=O)Nc1ccc(OCCOCCOc2cccc3c2C(=O)N(C2CCC(=O)NC2=O)C3=O)cc1)[C@H]1CC[C@@H](c2ccnc3ccc(F)cc32)CC1 (stereo partly specified)
31 |  | 81 | C[C@@H](C(=O)Nc1ccc(OC2CCN(C(=O)CCOCCOCCNC(=O)COc3cccc4c3C(=O)N(C3CCC(=O)NC3=O)C4=O)CC2)cc1)[C@H]1CC[C@@H](c2ccnc3ccc(F)cc32)CC1 (stereo partly specified)
32 |  | 66 | C[C@@H](C(=O)Nc1ccc(OC2CCN(CCCOCCNC(=O)COc3cccc4c3C(=O)N(C3CCC(=O)NC3=O)C4=O)CC2)cc1)[C@H]1CC[C@@H](c2ccnc3ccc(F)cc32)CC1 (stereo partly specified)
33 |  | 49 | C[C@@H](C(=O)Nc1ccc(Cl)c(OCCCOc2cccc3c2C(=O)N(C2CCC(=O)NC2=O)C3=O)c1)[C@H]1CC[C@@H](c2ccnc3ccc(F)cc32)CC1 (stereo partly specified)
34 |  | 88 | C[C@@H](C(=O)Nc1ccc(Cl)c(OCCOCCOCCOc2cccc3c2C(=O)N(C2CCC(=O)NC2=O)C3=O)c1)[C@H]1CC[C@@H](c2ccnc3ccc(F)cc32)CC1 (stereo partly specified)
35 |  | 38 | C[C@@H](C(=O)Nc1ccc(OC2CCN(C(=O)CCOCCNC(=O)COc3cccc4c3C(=O)N(C3CCC(=O)NC3=O)C4=O)CC2)cc1)[C@H]1CC[C@@H](c2ccnc3ccc(F)cc32)CC1 (stereo partly specified)
36 |  | 0 | C[C@@H](C(=O)Nc1ccc(Cl)c(OCCOCCOCCOCCOCCNC(=O)COc2cccc3c2C(=O)N(C2CCC(=O)NC2=O)C3=O)c1)[C@H]1CC[C@@H](c2ccnc3ccc(F)cc32)CC1 (stereo partly specified)
37 |  | 86 | C[C@@H](C(=O)Nc1ccc(OC2CN(C(=O)CCOCCOc3cccc4c3C(=O)N(C3CCC(=O)NC3=O)C4=O)C2)cc1)[C@H]1CC[C@@H](c2ccnc3ccc(F)cc32)CC1 (stereo partly specified)
38 |  | 94 | C[C@@H](C(=O)Nc1ccc(OCCOCCOCCOc2cccc3c2C(=O)N(C2CCC(=O)NC2=O)C3=O)cc1)[C@H]1CC[C@@H](c2ccnc3ccc(F)cc32)CC1 (stereo partly specified)
39 |  | 8 | C[C@@H](C(=O)Nc1ccc(Cl)c(OCCOCCNC(=O)COc2cccc3c2C(=O)N(C2CCC(=O)NC2=O)C3=O)c1)[C@H]1CC[C@@H](c2ccnc3ccc(F)cc32)CC1 (stereo partly specified)
40 |  | 0 | C[C@@H](C(=O)Nc1ccc(OC2CCN(CCCOCCOc3cccc4c3C(=O)N(C3CCC(=O)NC3=O)C4=O)CC2)cc1)[C@H]1CC[C@@H](c2ccnc3ccc(F)cc32)CC1 (stereo partly specified)
41 |  | 0 | C[C@@H](C(=O)Nc1ccc(OCCCCOc2cccc3c2C(=O)N(C2CCC(=O)NC2=O)C3=O)cc1)[C@H]1CC[C@@H](c2ccnc3ccc(F)cc32)CC1 (stereo partly specified)
